Experimental data collected from several papers.
Compare with care: the assays were run in different laboratories.
Target: Aurora kinase C (AURKC, Homo sapiens, UniProt Q9UQB9)
Residues used in one study (Q9UQB9 1-309): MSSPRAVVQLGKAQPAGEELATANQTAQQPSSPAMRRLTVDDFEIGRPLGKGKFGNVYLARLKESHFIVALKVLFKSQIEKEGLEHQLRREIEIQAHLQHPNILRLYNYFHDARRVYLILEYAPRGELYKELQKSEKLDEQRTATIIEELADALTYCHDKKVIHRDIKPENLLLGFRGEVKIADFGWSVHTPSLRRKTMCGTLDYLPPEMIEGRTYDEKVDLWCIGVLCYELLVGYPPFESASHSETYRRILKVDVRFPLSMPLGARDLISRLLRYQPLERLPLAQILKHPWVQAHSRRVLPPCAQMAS

| Compound | observed | technique | tested at | remaining binding [%] |
| --- | --- | --- | --- | --- |
| CO[C@@H](C)c1c(Nc2ccc([C@H](N(C)C(=O)C3CCS(=O)(=O)CC3)C(F)(F)F)cc2)cnc2cc(Cl)nn12 | cell-free assay | competition with immobilised ligand | 1 µM | 77 |
| CNC(=O)[C@@H]1CC[C@@H](n2c(-c3ccc4cnccc4c3)nc3ccc(C(=O)NCc4cccc(C(N)=O)c4)cc32)C1 | binding | competition with immobilised ligand | 1 µM | 100 |
| CCN1CCN(Cc2ccc(C(=O)Nc3ccc(C)c(Oc4ccc5c(c4)CC(=O)N5)c3)cc2C(F)(F)F)CC1 | binding | competition with immobilised ligand | 1 µM | 91 |
| Nc1ncc2c(n1)-c1c([nH]c3ccc(C#CC4CC4)cc13)CCCC2 | binding | competition with immobilised ligand | 1 µM | 86 |
| O=C(Nc1cccnn1)N1CCC(=Cc2cccc(Oc3ccc(C(F)(F)F)cn3)c2)CC1 | cell-free assay | competition with immobilised ligand | 1 µM | 100 |
| CC1CCCN1c1nccc(-c2cnn3ncccc23)n1 (stereo not shown) | binding |  | 1 µM | 89 |
| O=C(NCCCN1CCOCC1)c1ccc(Nc2nccc(-c3cc4ccccc4s3)n2)cc1 | binding | competition with immobilised ligand | 1 µM | 32 |
| O=C(Nc1c[nH]nc1C(=O)NC1CCNCC1)c1cc(F)cc(F)c1 | binding | competition with immobilised ligand | 1 µM | 84 |
| O=C(NCCCN1CCOCC1)c1ccc(Nc2ncc(Cl)c(-c3ccc(Cl)s3)n2)cc1 | binding | competition with immobilised ligand | 1 µM | 5.5 |
| c1cncc(-c2cccc(Nc3nccc(NC4CCCCC4)n3)c2)c1 | binding | competition with immobilised ligand | 10 µM | 5.5 |
| CO[C@H]1CC[C@H](CNc2ccc(S(=O)(=O)NC(=O)c3ccc(N4CCN(CC5=C(c6ccc(Cl)cc6)CC(C)(C)CC5)CC4)cc3Oc3cnc4[nH]ccc4c3)cc2[N+](=O)[O-])CC1 | cell-free assay | competition with immobilised ligand | 1 µM | 87 |
| C[C@@H]1CCN(c2nccc(-c3cnn4ncccc34)n2)C1 | binding |  | 1 µM | 98 |
| Cc1cnc(Nc2ccc(C(=O)N3CCC(N4CCCC4)CC3)cc2)nc1-c1cc2ccccc2s1 | binding | competition with immobilised ligand | 1 µM | 4.3 |
| COc1cccc(CNC(=O)c2nc3scc(COCc4ccc(C(=O)O)cc4)c3c(=O)[nH]2)c1 | cell-free assay | competition with immobilised ligand | 1 µM | 67.3 |
| N[C@H]1CCN(c2nccc(-c3cnn4ncccc34)n2)C1 | binding |  | 1 µM | 97 |
| O=C(N1CCS(=O)(=O)CC1)N1C[C@H](c2ccc(OC(F)(F)F)cc2)C[C@H](c2nc(C3CC3)no2)C1 | cell-free assay | competition with immobilised ligand | 1 µM | 99 |
| CN(C)c1nccc(-c2cnn3ncccc23)n1 | binding |  | 1 µM | 100 |
| COc1ccc2c(c1)O[C@H](c1ccc(OC)c(OC)c1)C[C@@H]2NC(=O)C1(c2ccc3c(c2)OC(F)(F)O3)CC1 | cell-free assay | competition with immobilised ligand | 1 µM | 100 |
| CN(C)c1nccc(-c2cnc3ncccn23)n1 | binding |  | 1 µM | 100 |
| CS(=O)(=O)c1cc(C2(NC(=O)c3cncc4c3cnn4-c3ccc(F)cc3)CC2)ccn1 | cell-free assay | competition with immobilised ligand | 1 µM | 100 |
| c1cnn2ncc(-c3ccnc(N4CCC45COC5)n3)c2c1 | binding |  | 1 µM | 96 |
| C[C@@H](c1ccc(-n2cnc3c(N)ncnc32)cc1)N1CCc2nn(C)c(Cc3ccccc3)c2C1=O | binding | competition with immobilised ligand | 0.1 µM | 79 |
